Results: ChEMBL document CHEMBL3120072, “Alkynyl-coumarinyl ethers as MAO-B inhibitors” (Bioorg Med Chem, 2014)

Tests used:
Homo sapiens = species on record: Homo sapiens; assay: Selectivity ratio of IC50 for human recombinant MAO-A to IC50 for human recombinant MAO-B
How it was run: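 Ratio calculated as IC50 (MAO-A) divided by IC50 (MAO-B), from Amplex Red assays with p-tyramine on human recombinant enzymes.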

[1] = Lipophilicity, log D of the compound at pH 7.4 by HPLC analysis; type: physicochemical; settings: buffer
How it was run: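 Retention-based HPLC on a C18 column at 40 °C and 0.8 mL/min. Linear gradient with 10 mM ammonium acetate. UV read at 254 nm. Atenolol, metoprolol, diltiazem, labetalol and triphenylene used as references. Compounds injected from DMSO solutions (0.5 mg/mL) in duplicate.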

[2] = biological target: T1, Amine oxidase [flavin-containing] B (Homo sapiens, UniProt P27338); assay: Inhibition of human recombinant MAO-B expressed in baculovirus infected insect cells assessed as hydrogen peroxide production using p-tyramine as substrate incubated for 30 mins prior to substrate addition measured for 45 mins by Amplex Red monoamine oxidase assay
T1 sequence (P27338 whole entry): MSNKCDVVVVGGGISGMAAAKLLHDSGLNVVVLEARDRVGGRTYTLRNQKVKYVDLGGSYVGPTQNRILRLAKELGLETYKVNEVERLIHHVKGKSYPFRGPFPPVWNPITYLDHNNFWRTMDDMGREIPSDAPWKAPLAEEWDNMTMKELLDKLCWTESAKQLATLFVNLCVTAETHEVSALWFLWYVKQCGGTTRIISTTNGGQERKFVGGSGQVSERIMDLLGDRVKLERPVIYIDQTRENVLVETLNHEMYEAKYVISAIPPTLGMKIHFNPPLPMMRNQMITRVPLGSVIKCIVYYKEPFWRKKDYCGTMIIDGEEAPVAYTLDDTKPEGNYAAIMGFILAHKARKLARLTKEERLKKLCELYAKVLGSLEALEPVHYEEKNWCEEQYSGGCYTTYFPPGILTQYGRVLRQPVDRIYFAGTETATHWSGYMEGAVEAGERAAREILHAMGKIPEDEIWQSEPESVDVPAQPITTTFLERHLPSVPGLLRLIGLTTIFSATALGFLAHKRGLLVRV
How it was run: (§1)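 Human recombinant enzyme in 50 mM sodium phosphate pH 7.4. Test compound in DMSO preincubated with enzyme for 30 min at room temperature. Reaction started with p-tyramine (final 150 µM) plus Amplex Red/HRP and kept in the dark. Resorufin fluorescence (ex 544, em 590 nm) read over 45 min. IC50 values from three experiments.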

[3] = biological target: T2, Amine oxidase [flavin-containing] A (Homo sapiens, UniProt P21397); assay: Inhibition of human recombinant MAO-A expressed in baculovirus infected insect cells assessed as hydrogen peroxide production using p-tyramine as substrate incubated for 30 mins prior to substrate addition measured for 45 mins by Amplex Red monoamine oxidase assay; how it was run: as §1
T2 sequence (P21397 whole entry): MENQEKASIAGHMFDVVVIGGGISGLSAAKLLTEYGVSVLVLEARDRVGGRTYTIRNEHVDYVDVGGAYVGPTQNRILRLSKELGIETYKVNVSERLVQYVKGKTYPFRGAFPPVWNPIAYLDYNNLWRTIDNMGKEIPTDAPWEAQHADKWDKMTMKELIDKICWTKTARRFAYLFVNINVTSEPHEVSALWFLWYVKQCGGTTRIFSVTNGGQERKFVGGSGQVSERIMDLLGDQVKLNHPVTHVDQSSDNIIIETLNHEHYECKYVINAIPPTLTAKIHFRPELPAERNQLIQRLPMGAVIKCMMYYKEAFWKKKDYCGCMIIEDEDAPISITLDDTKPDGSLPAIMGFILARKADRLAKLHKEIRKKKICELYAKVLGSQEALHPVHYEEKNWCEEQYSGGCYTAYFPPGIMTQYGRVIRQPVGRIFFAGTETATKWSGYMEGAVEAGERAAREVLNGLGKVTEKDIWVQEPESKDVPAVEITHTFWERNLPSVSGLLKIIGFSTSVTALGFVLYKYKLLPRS

[4] = biological target: T1, Amine oxidase [flavin-containing] B; assay: Reversible inhibition of human MAO-B using p-tyramine as substrate at IC80 incubated for 1 hr prior to increasing substrate concentration measured for 5 hrs by fluorescence analysis
How it was run: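 Human MAO-B preincubated 1 h with inhibitor at about its IC80. Reaction started with p-tyramine (10 µM). After 22 min, substrate raised to a final 1 mM. Recovery of activity followed by fluorescence over 5 h.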

Question: For `COC(=O)c1cc2ccc(OCc3cccc(F)c3)cc2oc1=O`, which Ratio IC50 (Homo sapiens) is on record?
Answer: 130

Question: And the logD [1]?
Answer: 3.2

Question: What about the IC50 [2] of the same compound?
Answer: 0.588 nM

Question: And the IC50 [3]?
Answer: 77.2 nM

Question: With `C#CCOc1ccc2cc(C(=O)OC)c(=O)oc2c1` as the compound, how does the Ratio IC50 (Homo sapiens) read?
Answer: 1

Question: What about the IC50 [2] of the same compound?
Answer: 1790 nM

Question: And the IC50 [3]?
Answer: 1570 nM

Question: For `C#CCCCCOc1ccc2oc(=O)c(NC(C)=O)cc2c1`, which Ratio IC50 (Homo sapiens) is on record?
Answer: > 400

Question: What about the logD [1] of the same compound?
Answer: 2.4

Question: And the IC50 [2]?
Answer: 24.7 nM

Question: What about the IC50 [3] of the same compound?
Answer: > 10000 nM

Question: Which results are given for `C#CCCCCOc1ccc2oc(=O)c(C(=O)OC)cc2c1`?
Answer: Ratio IC50 (Homo sapiens): > 81; IC50 [2]: 123 nM; IC50 [3]: > 10000 nM

Question: Which results are given for `C#CCCCOc1ccc2cc(C(=O)N3CCN(C(=O)OC(C)(C)C)CC3)c(=O)oc2c1`?
Answer: IC50 [2]: 10000 nM; IC50 [3]: > 10000 nM

Question: Which results are given for `C#CCCCOc1ccc2c(C)cc(=O)oc2c1`?
Answer: Ratio IC50 (Homo sapiens): 30; IC50 [2]: 18.2 nM; IC50 [3]: 553 nM

Question: Which Ratio IC50 (Homo sapiens) does the source give for `C#CCCCCOc1ccc2ccc(=O)oc2c1` here?
Answer: 140

Question: And the IC50 [2]?
Answer: 2.62 nM

Question: What about the IC50 [3] of the same compound?
Answer: 367 nM

Question: Which “inhibition (INH)” value [4] does the source give for `C#CCCCCOc1ccc2cc(-c3ccc(OC)cc3)c(=O)oc2c1` here?
Answer: Active

Question: And the Ratio IC50 (Homo sapiens)?
Answer: > 3400

Question: What about the logD [1] of the same compound?
Answer: 4.3

Question: And the IC50 [2]?
Answer: 2.96 nM

Question: And the IC50 [3]?
Answer: > 10000 nM

Question: Which results are given for `C#CCCCCOc1ccc2cc(C(=O)c3ccc(OC)cc3)c(=O)oc2c1`?
Answer: Ratio IC50 (Homo sapiens): > 150; logD [1]: 3.5; IC50 [2]: 67.1 nM; IC50 [3]: > 10000 nM

Question: Which “inhibition (INH)” value [4] does the source give for `C[C@H](NCc1ccc(OCc2cccc(F)c2)cc1)C(N)=O` [SAFINAMIDE] here?
Answer: Active

Question: What does the source list for `COC(=O)c1cc2ccc(OC/C=C(\C)CCC=C(C)C)cc2oc1=O`?
Answer: Ratio IC50 (Homo sapiens): 130; IC50 [2]: 78.9 nM; IC50 [3]: 10000 nM

Question: With `C#CCCCCOc1ccc2c(C)cc(=O)oc2c1` as the compound, how does the Ratio IC50 (Homo sapiens) read?
Answer: 78

Question: What about the IC50 [2] of the same compound?
Answer: 0.77 nM

Question: What about the IC50 [3] of the same compound?
Answer: 59.9 nM

Question: For `C#CCCCOc1cccc2cc(C(=O)OC)c(=O)oc12`, which IC50 [2] is on record?
Answer: > 10000 nM

Question: What about the IC50 [3] of the same compound?
Answer: > 10000 nM

Question: What does the source list for `C#CCCCOc1ccc2oc(=O)c(C(=O)OC)cc2c1`?
Answer: Ratio IC50 (Homo sapiens): > 7; IC50 [2]: 1440 nM; IC50 [3]: > 10000 nM

Question: For `CCCCCCOc1ccc2cc(C(=O)OC)c(=O)oc2c1`, which Ratio IC50 (Homo sapiens) is on record?
Answer: 75

Question: What about the logD [1] of the same compound?
Answer: 4.2

Question: And the IC50 [2]?
Answer: 0.875 nM

Question: And the IC50 [3]?
Answer: 66.1 nM

Question: What does the source list for `C#CCCCOc1ccc2cc(C(=O)c3ccc(OC)cc3)c(=O)oc2c1`?
Answer: Ratio IC50 (Homo sapiens): > 19; logD [1]: 3.1; IC50 [2]: 535 nM; IC50 [3]: > 10000 nM

Question: Which results are given for `C#CCCCCOc1ccc2cc(NC(C)=O)c(=O)oc2c1`?
Answer: Ratio IC50 (Homo sapiens): 2; IC50 [2]: 41.7 nM; IC50 [3]: 66.8 nM

Question: Which results are given for `C#CCCOc1ccc2cc(C(=O)OC)c(=O)oc2c1`?
Answer: Ratio IC50 (Homo sapiens): 3; IC50 [2]: 258 nM; IC50 [3]: 818 nM

Question: Which Ratio IC50 (Homo sapiens) does the source give for `CC(=O)Nc1cc2ccc(OCc3cccc(Cl)c3)cc2oc1=O` here?
Answer: 5

Question: And the IC50 [2]?
Answer: 13.5 nM

Question: And the IC50 [3]?
Answer: 62.7 nM

Question: With `C#CCCCCOc1ccc2cc(C(=O)OC)c(=O)oc2c1` as the compound, how does the “inhibition (INH)” value [4] read?
Answer: Active

Question: What about the Ratio IC50 (Homo sapiens) of the same compound?
Answer: 7

Question: What about the logD [1] of the same compound?
Answer: 2.5

Question: And the IC50 [2]?
Answer: 1.41 nM

Question: And the IC50 [3]?
Answer: 9.64 nM

Question: With `C#CCCCOc1ccc2cc(C(=O)Nc3ccc(F)cc3)c(=O)oc2c1` as the compound, how does the IC50 [2] read?
Answer: > 10000 nM

Question: What about the IC50 [3] of the same compound?
Answer: > 10000 nM

Question: With `C#CCCCOc1ccc2cc(C(=O)O)c(=O)oc2c1` as the compound, how does the IC50 [2] read?
Answer: > 10000 nM

Question: And the IC50 [3]?
Answer: > 10000 nM

Question: Which Ratio IC50 (Homo sapiens) does the source give for `C#CCCCOc1ccc2ccc(=O)oc2c1` here?
Answer: 38

Question: And the IC50 [2]?
Answer: 91.8 nM

Question: What about the IC50 [3] of the same compound?
Answer: 3520 nM

Question: For `C#CCCCOc1ccc2cc(NC(C)=O)c(=O)oc2c1`, which Ratio IC50 (Homo sapiens) is on record?
Answer: 21

Question: And the IC50 [2]?
Answer: 43.6 nM

Question: What about the IC50 [3] of the same compound?
Answer: 930 nM

Question: With `COC(=O)c1cc2cc(OCCc3ccc(Cl)cc3)ccc2oc1=O` as the compound, how does the Ratio IC50 (Homo sapiens) read?
Answer: > 83

Question: What about the IC50 [2] of the same compound?
Answer: 120 nM

Question: What about the IC50 [3] of the same compound?
Answer: > 10000 nM

Question: For `COC(=O)c1cc2ccc(OCCc3ccc(Cl)cc3)cc2oc1=O`, which Ratio IC50 (Homo sapiens) is on record?
Answer: 53

Question: What about the logD [1] of the same compound?
Answer: 3.9

Question: And the IC50 [2]?
Answer: 1.41 nM

Question: What about the IC50 [3] of the same compound?
Answer: 74.8 nM

Question: Which IC50 [2] does the source give for `C#CCCCCOc1ccc2oc(=O)c(C(=O)c3ccc(OC)cc3)cc2c1` here?
Answer: > 10000 nM

Question: And the IC50 [3]?
Answer: > 10000 nM

Question: Which Ratio IC50 (Homo sapiens) does the source give for `COC(=O)c1cc2cc(OCc3cccc(Cl)c3)ccc2oc1=O` here?
Answer: > 320

Question: What about the IC50 [2] of the same compound?
Answer: 31.5 nM

Question: What about the IC50 [3] of the same compound?
Answer: > 10000 nM

Question: Which results are given for `C#CCNCCOc1ccc2cc(C(=O)OC)c(=O)oc2c1`?
Answer: Ratio IC50 (Homo sapiens): 7; logD [1]: 0.5; IC50 [2]: 377 nM; IC50 [3]: 2680 nM

Question: For `C#CCCCOc1ccc2cc(C(=O)OC)c(=O)oc2c1`, which Ratio IC50 (Homo sapiens) is on record?
Answer: 12

Question: What about the IC50 [2] of the same compound?
Answer: 82.4 nM

Question: And the IC50 [3]?
Answer: 953 nM

Question: For `C#CCCCCOc1ccc2c(c1)NC(=O)CC2`, which Ratio IC50 (Homo sapiens) is on record?
Answer: > 190

Question: What about the logD [1] of the same compound?
Answer: 1.6

Question: What about the IC50 [2] of the same compound?
Answer: 52.6 nM

Question: And the IC50 [3]?
Answer: > 10000 nM

Question: With `COC(=O)c1cc2cc(OC/C=C(\C)CCC=C(C)C)ccc2oc1=O` as the compound, how does the Ratio IC50 (Homo sapiens) read?
Answer: > 31

Question: What about the IC50 [2] of the same compound?
Answer: 325 nM

Question: And the IC50 [3]?
Answer: > 10000 nM

Question: Which Ratio IC50 (Homo sapiens) does the source give for `C#CCNCCOc1ccc2ccc(=O)oc2c1` here?
Answer: 12

Question: And the IC50 [2]?
Answer: 852 nM

Question: And the IC50 [3]?
Answer: 10000 nM
